This is an account of results in ChEMBL document CHEMBL1148736, “N-Acylthiadiazolines, a new class of liver X receptor agonists with selectivity for LXRbeta” (J Med Chem, 2007).

Calls of active or inactive are those of the source. The rule behind the calls is not given here.

The nature of data set [1]: Cmax in C57BL/6 mouse at 20 mg/kg, po. In kind it is ADME, organism-based. Also noted: dose 20 mg/kg, route oral. The following applies: in vivo. The procedure, abridged:
(§1)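 Mouse PK study, IV and PO; compound formulated at 2.5 mg/mL in PEG300/Tween 80 (4:1). IV dose 5 mpk (AUC, Cmax, clearance, Vss); oral dose 20 mpk (AUC, Cmax, bioavailability, t1/2).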

Data set [2] concerns the target T1, Oxysterols receptor LXR-alpha (Homo sapiens, UniProt Q13133).
T1 sequence (Q13133 whole entry): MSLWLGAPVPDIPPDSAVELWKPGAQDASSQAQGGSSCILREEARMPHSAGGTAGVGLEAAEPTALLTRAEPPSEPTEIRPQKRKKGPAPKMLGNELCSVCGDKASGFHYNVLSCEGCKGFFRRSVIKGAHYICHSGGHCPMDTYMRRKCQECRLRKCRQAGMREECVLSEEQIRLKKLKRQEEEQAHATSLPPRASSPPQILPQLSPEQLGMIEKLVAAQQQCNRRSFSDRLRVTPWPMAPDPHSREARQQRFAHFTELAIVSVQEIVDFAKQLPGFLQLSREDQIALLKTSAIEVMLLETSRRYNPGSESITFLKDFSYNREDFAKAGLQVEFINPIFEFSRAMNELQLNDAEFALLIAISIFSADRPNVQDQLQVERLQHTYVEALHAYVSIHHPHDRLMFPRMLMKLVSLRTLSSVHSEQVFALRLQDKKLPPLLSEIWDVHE
The experiment in a line: Agonist activity at GAL-linked human LXRalpha expressed in THP1 cells assessed as stimulation of coactivator recruitment by FRET assay. In kind it is functional. An outline of the steps: (§2)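 Cell-free TR-FRET coactivator recruitment: 20 nM His-tagged hLXRα or hLXRβ, 300 nM biotinylated SRC-1 peptide, Eu-anti-His antibody, APC-streptavidin. 12-point curves from 20 µM; 1 h at 37 °C. Duplicate. %E = maximal coactivator recruitment relative to reference dual agonist in same experiment.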

A short description of data set [3]: Stability in human liver microsomes at 1 uM after 30 mins. The data set is classed as ADME, Microsome. Conditions: read-out: Stability. An outline of the steps: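 Incubated at 1 µM with human liver microsomes; percent parent remaining measured at 30 min.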
Data set [4] relates to Macrophage. The experiment in a line: Induction of ABCA1 gene expression in LXRbeta deficient mouse macrophages. In kind it is functional, cell-based. The procedure, abridged:
(§3)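 Thioglycollate-elicited peritoneal macrophages from LXR-null mice, plated 24 h. Treated as for THP-1 without PMA: 2% lipoprotein-deficient serum medium, compound in DMSO for 24 h. ABCA1 mRNA by TaqMan qRT-PCR with 36B4 control, fold vs DMSO. Two concentrations used.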

The target in data set [5] is T2, Vitamin D3 receptor (Homo sapiens) (UniProt P11473).
T2 sequence (whole entry): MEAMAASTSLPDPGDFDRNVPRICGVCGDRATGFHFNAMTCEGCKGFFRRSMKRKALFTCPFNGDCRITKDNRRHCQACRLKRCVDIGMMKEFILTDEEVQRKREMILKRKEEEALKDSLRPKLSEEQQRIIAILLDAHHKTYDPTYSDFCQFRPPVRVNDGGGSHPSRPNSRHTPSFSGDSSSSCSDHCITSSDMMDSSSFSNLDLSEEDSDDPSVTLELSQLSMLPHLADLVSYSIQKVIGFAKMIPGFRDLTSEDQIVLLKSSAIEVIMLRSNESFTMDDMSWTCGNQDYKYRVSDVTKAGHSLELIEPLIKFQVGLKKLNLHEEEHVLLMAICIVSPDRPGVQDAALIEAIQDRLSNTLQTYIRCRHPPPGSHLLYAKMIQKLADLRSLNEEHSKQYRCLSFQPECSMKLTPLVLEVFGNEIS
Briefly: Activity at VDR by cell based assay. In kind it is functional.

Data set [6] is described as follows: Volume of distribution at steady state in C57BL/6 mouse at 5 mg/kg, iv. The data set is classed as ADME, organism-based. Details: dose 5 mg/kg, route intravenous. The following applies: in vivo, read-out: Vss. An outline of the steps: as §1
Data set [7] relates to Macrophage. The experiment in a line: Induction of ABCA1 gene expression in LXRalpha and LXRbeta deficient mouse macrophages. In kind it is functional, cell-based. An outline of the steps: as §3
Data set [8] concerns the target T3, Oxysterols receptor LXR-beta (Homo sapiens) (UniProt P55055).
T3 sequence (whole entry): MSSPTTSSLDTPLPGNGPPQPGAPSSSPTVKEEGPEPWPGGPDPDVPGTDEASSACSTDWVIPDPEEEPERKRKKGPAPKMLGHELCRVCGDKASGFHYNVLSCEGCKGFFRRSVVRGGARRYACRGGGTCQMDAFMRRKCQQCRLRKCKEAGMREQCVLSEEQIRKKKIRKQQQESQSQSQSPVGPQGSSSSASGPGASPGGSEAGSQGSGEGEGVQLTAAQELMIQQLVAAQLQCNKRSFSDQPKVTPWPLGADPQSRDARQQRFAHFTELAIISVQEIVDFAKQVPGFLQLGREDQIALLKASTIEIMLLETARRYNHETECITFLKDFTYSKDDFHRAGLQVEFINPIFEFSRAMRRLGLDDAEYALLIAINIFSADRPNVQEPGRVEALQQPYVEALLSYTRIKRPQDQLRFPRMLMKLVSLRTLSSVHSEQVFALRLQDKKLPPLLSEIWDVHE
Briefly: Agonist activity at GAL-linked human LXRbeta expressed in THP1 cells assessed as stimulation of co-activator recruitment by FRET assay relative to GW-3965. The data set is classed as functional. An outline of the steps: as §2

The nature of data set [9]: Half life in C57BL/6 mouse at 20 mg/kg, po. The data set is classed as ADME, organism-based. Details: dose 20 mg/kg, route oral. The following applies: in vivo. An outline of the steps:
as §1

Data set [10] in a line: AUC in C57BL/6 mouse at 5 mg/kg, iv. Conditions: plasma. The data set is classed as ADME, organism-based. Also noted: dose 5 mg/kg, route intravenous. An outline of the steps:
as §1

In the next data set the test system is HepG2. Briefly: Increase in FAS gene expression in HepG2 cells at 10 uM relative to GW-3965. In kind it is functional, Homo sapiens.
For data set [11], the system named is Liver. The experiment in a line: Effect on SREBP1c gene expression in C57BL/6 mouse liver. The data set is classed as functional, tissue-based. An outline of the steps: (§4)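 Male C57BL/6 mice, 10 weeks old, chow-fed, gavaged daily with vehicle or compound (20–200 mpk) for 3 days. Fasted overnight before the last dose; killed 3 h later. Tissue RNA analysed by TaqMan qRT-PCR.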

The target of data set [12] is T3, Oxysterols receptor LXR-beta (Homo sapiens). The experiment in a line: Activity at human LXRbeta by Gal4 transactivation assay relative to GW-3965. An outline of the steps: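 GAL4 DBD fused to hLXRα or hLXRβ LBD in pcDNA3, co-transfected into HepG2 with luciferase reporter. Cells in DMEM with 10% lipoprotein-deficient FBS, 7.5 µM lovastatin, 100 µM mevalonic acid. Ligand added 24 h post-transfection as 11-point curves from 10 µM; luciferase read after 16 h. Run in quadruplicate. %E = max fold induction vs max fold induction of reference dual agonist in same experiment.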

In data set [13] the target is T4, Oxysterols receptor LXR-beta (Homo sapiens, UniProt P55055).
T4 sequence (P55055 whole entry): T3 sequence (whole entry)
The experiment in a line: Agonist activity at GAL-linked human LXRbeta expressed in THP1 cells assessed as stimulation of co-activator recruitment by FRET assay. The data set is classed as functional. The procedure, abridged: as §2

In data set [14] the test system is Liver. Briefly: Effect on ABCA1 gene expression in C57BL/6 mouse liver. In kind it is functional, tissue-based. An outline of the steps: as §4
For data set [15], the system named is Macrophage. Briefly: Induction of ABCA1 gene expression in LXRalpha deficient mouse macrophages. The data set is classed as functional, cell-based. The procedure, abridged: as §3
Data set [16] concerns the target Peroxisome proliferator-activated receptor (Homo sapiens) (UniProt P37231+Q07869+Q03181). The experiment in a line: Activity at PPAR by cell based assay.

In [1], `COc1cccc(C2SC(c3ccc(Cl)cc3)=NN2C(=O)c2c(F)cc(F)cc2F)c1OC` (racemic) displayed a Cmax of 4.9 µM. Moreover, the EC50 in [2] came out at 2.3 µM; in data set [13], 0.25 µM. Moreover, the remaining at 0.5 h, 1 µM in data set [3] amounted to 70%. For the same compound, the result in the data set with Macrophage [4] and in the data set with Macrophage [15] was Active. Further, the outcome (in data set [5]; in the data set with Macrophage [7]; in the data set with Liver [11]; in the data set with Liver [14]; in [16]) was inactive. For the same compound, the Vd in data set [6] came to 1.65 L/kg. The Efficacy worked out at 99% in [8] and 82% in data set [12]. The compound further gave a half-life in [9] of 6.7 h. The same compound had an AUC in data set [10] of 7140 ng·h/mL. The Activity with HepG2 came to 33%.
